Assays:
[1] = substrate: NCC12C3C4C1C1C2C3C41C1CC1; experiment: (§1) Michaelis-Menten constant was determined against mitochondrial Monoamine oxidase B
Method in brief: (§2)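 K_m and k_cat against MAO B were obtained by measuring hydrogen peroxide formed over time with the amine as substrate.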

[2] = substrate: NCC12C3C4C1C1C2C3C41c1ccccc1; experiment: as §1; method in brief: as §2
[3] = substrate: NCC12C3C4C5C3C1C5C42; experiment: as §1; method in brief: as §2

B1: Amine oxidase [flavin-containing] B (Bos taurus) (protein)
chain: MSSKCDVVVVGGGISGMAAAKLLHDSGLNVIVLEARDRVGGRTYTLRNQKVKYVDLGGSYVGPTQNHILRLSKELGLETYKVNEVERLIHHTKGKSYPFRGSFPSVWNPITYLDHNNLWRTMDDMGREIPSDAPWKAPLAEQWDLMTMKELLDKICWTESSKQLAILFVNLCVTAEIHEVSALWFLWYVKQCGGTTRIFSTSNGGQERKFVGGSGQVSERIMDLLGDRVKLERPVIHIDQTGENVLVETLNHELYEAKYVISAVPPVLGMKIHFNPPLPMMRNQLITRVPLGSVIKSIVYYKEPFWRNMDYCGSMIIEGEEAPVAYALDDTKPDGSYPAIIGFILAHKARKLARLTKEERLKKLCDLYAKVLGSQEALHPVHYEEKNWCEEQYSGGCYTSYFPPGIMTQYGRVLRQPVGRIYFAGTETATHWSGYMEGAVEAGERAAREILHAMGKIPEDEIWLPEPESVDVPAKPITTTFLQRHLPSVPGLLKLIGLTTIFSATALGFLAHKRGLLVRI
[1]
  Km: 1540 µM
  kcat: 2.5 s⁻¹
  kcat/Km: 1670 M⁻¹ s⁻¹
[2]
  Km: 1010 µM
  kcat: 3.47 s⁻¹
  kcat/Km: 3500 M⁻¹ s⁻¹
[3]
  Km: 140 µM
  kcat: 0.0833 s⁻¹
  kcat/Km: 600 M⁻¹ s⁻¹

From ChEMBL document CHEMBL1129988, “4-substituted cubylcarbinylamines: a new class of mechanism-based monoamine oxidase B inactivators” (J Med Chem, 1997)
